According to ChEMBL document CHEMBL3286252, “Synthesis, biological evaluation and structure-activity relationship of new GABA uptake inhibitors, derivatives of 4-aminobutanamides” (Eur J Med Chem, 2014):
Active and inactive are the calls of the source.

How the values were obtained:
Mus musculus [1] = assay: Anticonvulsant activity against pentylenetetrazole-induced seizure in albino Swiss (CD-1) mouse assessed as decrease in seizure episodes at 100 mg/kg, ip administered 60 mins prior to PTZ challenge; assay type: functional; settings: route intraperitoneal
Procedure, shortened: (§1)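 Male CD-1 mice, 18–22 g, given compound or vehicle i.p. 60 min before PTZ 100 mg/kg s.c. Each mouse observed alone for 30 min for clonic seizures: whole-body clonus over 3 s with loss of righting reflex. Read-outs: latency to first clonus, number of seizure episodes, and deaths within 30 min. Groups of 7–10 mice, compared with vehicle.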

Mus musculus [2] = assay: Anticonvulsant activity against pentylenetetrazole-induced seizure in albino Swiss (CD-1) mouse assessed as delay in onset of seizures at 100 mg/kg, ip administered 60 mins prior to PTZ challenge; assay type: functional; settings: route intraperitoneal; procedure, shortened: as §1
Mus musculus [3] = assay: Anticonvulsant activity against pentylenetetrazole-induced seizure in albino Swiss (CD-1) mouse assessed as decrease in mortality rate at 100 mg/kg, ip administered 60 mins prior to PTZ challenge; assay type: functional; settings: route intraperitoneal; procedure, shortened: as §1
Mus musculus [4] = assay: Anticonvulsant activity against pilocarpine-induced seizure in albino Swiss (CD-1) mouse assessed as prolongation of latency time to seizures at 100 mg/kg, ip administered 60 mins before pilocarpine challenge; assay type: functional; settings: route intraperitoneal
Procedure, shortened: (§2)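 CD-1 mice received compound or vehicle (1% Tween 80) i.p. 60 min before pilocarpine 400 mg/kg i.p. Scopolamine butylbromide 1 mg/kg i.p. was given 45 min before pilocarpine. 7–8 mice per group; Student's t-test versus vehicle; mean ± SEM.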

Mus musculus [5] = assay: Anticonvulsant activity against pilocarpine-induced seizure in albino Swiss (CD-1) mouse assessed as prolongation of latency time to death at 100 mg/kg, ip administered 60 mins before pilocarpine challenge; assay type: functional; settings: route intraperitoneal
Procedure, shortened: (§3)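 Male CD-1 mice dosed i.p. with compound or vehicle (1% Tween 80). Scopolamine butylbromide 1 mg/kg i.p. given 45 min before pilocarpine; pilocarpine 400 mg/kg i.p. given 60 min after compound. Observed 1 h. Latency to tonic-clonic seizure and latency to death recorded, cut-off 60 min. 7–8 mice per group, mean ± SEM, Student's t-test against vehicle.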

Mus musculus [6] = assay: Anticonvulsant activity against pilocarpine-induced seizure in albino Swiss (CD-1) mouse assessed as prolongation of latency time to seizures at 200 mg/kg, ip administered 60 mins before pilocarpine challenge; assay type: functional; settings: route intraperitoneal; procedure, shortened: as §2
Mus musculus [7] = assay: Anticonvulsant activity against pilocarpine-induced seizure in albino Swiss (CD-1) mouse assessed as prolongation of latency time to death at 200 mg/kg, ip administered 60 mins before pilocarpine challenge; assay type: functional; settings: route intraperitoneal; procedure, shortened: as §3
Mus musculus [8] = assay: Antidepressant-like activity in albino Swiss (CD-1) mouse assessed as reduction in immobility time at 15 mg/kg, ip by forced swim test; assay type: functional; settings: route intraperitoneal
Procedure, shortened: (§4)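 Compound or vehicle was given i.p. 60 min before the test. Each mouse was placed for 6 min in a glass cylinder (25 cm high, 10 cm diameter) holding 10 cm of water at 23–25 C. Immobility, meaning passive floating, was timed over the final 4 min. 7–8 mice per group; ANOVA with Dunnett's test.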

Mus musculus [9] = assay: Antidepressant-like activity in albino Swiss (CD-1) mouse assessed as reduction in immobility time at 30 mg/kg, ip by forced swim test; assay type: functional; settings: route intraperitoneal; procedure, shortened: as §4
Mus musculus [10] = assay: Antinociceptive activity in ip dosed albino Swiss (CD-1) mouse measured after 60 mins by hot plate test; assay type: functional, organism-based
[11] = molecular target: T1, GABA transporter 2 (Mus musculus) (UniProt P31651); assay: Inhibition of mouse GAT2 expressed in HEK293 cells assessed as decrease in [3H]GABA uptake; assay type: cell-based; settings: concentration not given here
T1 sequence (whole entry): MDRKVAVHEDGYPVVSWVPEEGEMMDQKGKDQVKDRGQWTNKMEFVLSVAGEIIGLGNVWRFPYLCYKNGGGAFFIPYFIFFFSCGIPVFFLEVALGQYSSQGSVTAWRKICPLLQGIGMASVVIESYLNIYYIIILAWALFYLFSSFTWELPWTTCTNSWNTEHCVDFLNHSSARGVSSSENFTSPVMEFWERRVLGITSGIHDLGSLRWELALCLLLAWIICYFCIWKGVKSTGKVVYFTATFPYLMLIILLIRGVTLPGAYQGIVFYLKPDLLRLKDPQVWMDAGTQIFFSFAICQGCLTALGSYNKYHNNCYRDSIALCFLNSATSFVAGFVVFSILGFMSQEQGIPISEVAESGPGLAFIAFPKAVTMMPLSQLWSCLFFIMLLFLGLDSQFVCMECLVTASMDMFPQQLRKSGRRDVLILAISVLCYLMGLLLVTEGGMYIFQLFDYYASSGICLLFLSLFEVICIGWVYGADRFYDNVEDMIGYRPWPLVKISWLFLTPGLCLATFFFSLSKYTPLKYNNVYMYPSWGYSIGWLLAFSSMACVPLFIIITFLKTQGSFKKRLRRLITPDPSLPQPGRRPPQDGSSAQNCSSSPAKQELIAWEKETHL

Mus musculus [12] = assay: Anticonvulsant activity in albino Swiss (CD-1) mouse assessed as current intensity required to induce 50% tonic hind limb extensions at 100 mg/kg, ip after 60 mins by electroconvulsive threshold test (reference value: 6.61 mA); assay type: functional, Hindlimb; settings: route intraperitoneal

SMILES | inhibition in vivo at 100 mg/kg (Mus musculus [1]) [%] | Activity (Mus musculus [2]) [%] | inhibition in vivo at 100 mg/kg (Mus musculus [3]) [%] | Activity (Mus musculus [4]) [%] | Activity (Mus musculus [5]) [%] | Activity (Mus musculus [6]) [%] | Activity (Mus musculus [7]) [%] | inhibition in vivo at 15 mg/kg (Mus musculus [8]) [%] | inhibition in vivo at 30 mg/kg (Mus musculus [9]) [%] | Activity (Mus musculus [10]) | inhibition [11] [%] | CS50 (Mus musculus [12]) [mA]
CCC1(C)CC(=O)NC1=O (configuration not stated) [ETHOSUXIMIDE] | 64 | 120 | 75 |  |  |  |  |  |  |  |  | 
COc1ccc(C(OCCN2CCC[C@H](C(=O)O)C2)(c2ccc(OC)cc2)c2ccc(OC)cc2)cc1 |  |  |  | 158 | 243.8 | 258.9 | 202.7 | 12.1 | 19.9 | inactive | 56 | 7.95
